The values that follow come from ChEMBL document CHEMBL1144440, “A-ring-substituted estrogen-3-O-sulfamates: potent multitargeted anticancer agents” (J Med Chem, 2005).

Some results are limits rather than exact numbers.

In test [1] the test system is DU-145. The test can be described thus: Concentration required to inhibit the growth of DU-145 human prostate cancer cells by 50%. Type of test: functional. In outline: (§1)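 NCI 55 human cancer cell line panel screen; GI50 is the concentration giving 50% growth inhibition; compounds tested over 10^-4 to 10^-8 M.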
Test [2] deals with SF-539. Briefly: Concentration required to inhibit the growth of SF-539 human CNS cancer cells by 50%. The class given is functional. In a few lines: as §1
Test [3] concerns HCT-116. Briefly: Concentration required to inhibit the growth of HCT116 human colon cancer cells by 50%. The class given is functional. In outline:
as §1

In test [4] the test system is MDA-MB-435. The test can be described thus: Concentration required to inhibit the growth of MDA-MB-435 human breast cancer cells by 50%. The class given is functional. In outline:
as §1

Test [5] in a line: Mean graph midpoint (MGM) against a panel of human tumor cell lines. Type of test: functional. In outline:
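NCI 55 cell line panel; mean graph midpoint is the mean concentration giving 50% growth inhibition across all cell lines successfully evaluated; tested range 10^-4 to 10^-8 M, so 0.01 µM is the […] possible value.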

The subject of test [6] is OVCAR-3. The test can be described thus: Concentration required to inhibit the growth of OVCAR-3 human ovarian cancer cells by 50%. Type of test: functional. In a few lines: as §1
In test [7] the target is T1, Steryl-sulfatase (Homo sapiens, UniProt P08842).
T1 sequence (P08842 whole entry): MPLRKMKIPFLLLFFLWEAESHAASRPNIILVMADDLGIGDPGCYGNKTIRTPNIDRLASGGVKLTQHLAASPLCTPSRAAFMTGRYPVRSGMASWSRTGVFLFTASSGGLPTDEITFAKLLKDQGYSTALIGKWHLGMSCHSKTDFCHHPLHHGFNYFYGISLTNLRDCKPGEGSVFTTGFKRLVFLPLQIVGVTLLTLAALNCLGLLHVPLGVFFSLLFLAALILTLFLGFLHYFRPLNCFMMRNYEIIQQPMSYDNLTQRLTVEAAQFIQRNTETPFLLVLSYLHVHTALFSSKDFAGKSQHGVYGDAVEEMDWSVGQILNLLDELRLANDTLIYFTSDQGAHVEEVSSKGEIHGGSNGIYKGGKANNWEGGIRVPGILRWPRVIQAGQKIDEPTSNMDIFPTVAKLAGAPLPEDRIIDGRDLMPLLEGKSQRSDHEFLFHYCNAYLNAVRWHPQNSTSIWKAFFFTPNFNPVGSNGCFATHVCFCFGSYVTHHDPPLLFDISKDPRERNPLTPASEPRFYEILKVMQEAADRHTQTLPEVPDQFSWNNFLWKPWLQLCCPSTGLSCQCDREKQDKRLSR
The test can be described thus: Inhibitory concentration against steroid sulfatase in placental microsomes. Details: species or system Placenta.

A short description of test [8]: Concentration required to inhibit the growth of HOP-6 human lung cancer cells by 50%. Type of test: functional. The following applies: Cancer cell lines. In outline: as §1
The test system of test [9] is SN12C. Briefly: Concentration required to inhibit the growth of SN12C human renal cancer cells by 50%. The class given is functional. In a few lines: as §1
In test [10] the test system is MCF7. The test can be described thus: Inhibition of the growth of human breast cancer MCF-7 cells done for 96 hr at 37 degree C with compound. The following applies: MCF7, 96 h.
Test [11] relates to UACC-62. Briefly: Concentration required to inhibit the growth of UACC-62 human melanoma cells by 50%. The class given is functional. In a few lines:
as §1

The test system of test [12] is Mus musculus. Briefly: Reduction of tumor growth in female mice transplanted with xenografts derived from MDA-MB-435 (ER-) human breast cancer cells after 28 days of treatment at 20 mg/kg oral dose. The class given is functional, organism-based. On the set-up: dose 20 mg/kg, route oral. The following applies: MDA-MB-435, 672 h. In a few lines: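 Oral daily dosing for 28 days. Drug was dissolved in minimal THF, then diluted with propylene glycol. Vehicle controls received THF/propylene glycol. Groups were 12 female mice bearing MDA-MB-435 xenografts, with dosing started at 100-200 mm³. Tumour length and width were measured weekly, volume = l × w²/2, and monitoring continued 28 days after dosing. Growth was compared with controls by Student's t test.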
(Xenograft models place foreign cells or tissue in a host animal.)

On to `CCc1cc2c(cc1OS(N)(=O)=O)CC[C@@H]1[C@@H]2CC[C@]2(C)C(=O)CC[C@@H]12`, for which the GI50 in test [1], in test [2], in test [3], in test [4], in [6] and in test [8] was under 10 nM in each case. Besides, the 50% growth inhibitory concentration (GI50) in [9] was under 10 nM; in test [10], 340 nM; in [11], under 10 nM. Further, the MGM in test [5] came out at 0.014 µM. In [7], the half-inhibitory concentration (IC50) stood at 1800 nM.
Consider `COc1cc2c(cc1OS(N)(=O)=O)CC[C@@H]1[C@@H]2CC[C@]2(C)[C@@H](O)CC[C@@H]12`, for which the IC50 was 34 nM in test [7] and 33000 nM in [12].
Consider `C[C@]12CC[C@@H]3c4cc(I)c(OS(N)(=O)=O)cc4CC[C@H]3[C@@H]1CCC2=O`, for which the concentration for 50% growth inhibition (GI50) in test [10] turned out to be 1590 nM.
Still for that read-out and setting: to `CSc1cc2c(cc1O)CC[C@@H]1[C@@H]2CC[C@]2(C)[C@@H](O)CC[C@@H]12` belongs 3960 nM.
On to `COc1cc2c(cc1O)CC[C@@H]1[C@@H]2CC[C@]2(C)[C@@H](O)CC[C@@H]12` [2-METHOXYESTRADIOL], for which the GI50 in [1] amounted to 1800 nM; in [2], 320 nM; in [3], 470 nM; in test [4], 80 nM; in test [6], 210 nM; in test [8], 700 nM. Further, the GI50 in test [9] is 950 nM; in test [11] it was 360 nM. This molecule also registered an MGM in test [5] of 1.3 µM.
Consider `C[S+]([O-])c1cc2c(cc1O)CC[C@@H]1[C@@H]2CC[C@]2(C)C(=O)CC[C@@H]12` (some centres undefined), for which the concentration for 50% growth inhibition (GI50) in test [10] is over 10000 nM.
Turning to `C[C@]12CC[C@@H]3c4cc(Br)c(OS(N)(=O)=O)cc4CC[C@H]3[C@@H]1CCC2=O`, in test [10], the GI50 was found to be 6950 nM.
As to `CCc1cc2c(cc1O)CC[C@@H]1[C@@H]2CC[C@]2(C)[C@@H](O)CC[C@@H]12`, the GI50 in test [1] was found to be 11000 nM; in test [2], 3300 nM; in test [3] it was 3500 nM; in test [4] it was 1700 nM; in test [6] it was 2900 nM; in test [8], 6100 nM. Besides, the 50% growth inhibitory concentration (GI50) in test [9] stood at 7300 nM; in [10], 10500 nM. In [5], the MGM was determined as 6.5 µM.
With `C[C@]12CC[C@@H]3c4cc(S(C)(=O)=O)c(O)cc4CC[C@H]3[C@@H]1CCC2=O`, the GI50 in test [10] amounted to 66000 nM.
The same measure, in the same setting: with `CCOc1cc2c(cc1O)CC[C@@H]1[C@@H]2CC[C@]2(C)C(=O)CC[C@@H]12` the figure was 9040 nM.
Turning to `CCSc1cc2c(cc1OS(N)(=O)=O)CC[C@@H]1[C@@H]2CC[C@]2(C)C(=O)CC[C@@H]12`, the 50% growth inhibitory concentration (GI50) in test [1] was 13000 nM; in [2] it was 1400 nM; in [3], 3200 nM; in test [4] it was 2200 nM; in test [6] it was 2300 nM; in [8], 6900 nM. Besides, the 50% growth inhibitory concentration (GI50) in test [9] was determined as 11000 nM; in test [10], 35200 nM; in test [11], 5900 nM. The same molecule yielded an MGM in test [5] of 5.62 µM.
`CSc1cc2c(cc1OS(N)(=O)=O)CC[C@@H]1[C@@H]2CC[C@]2(C)C(=O)CC[C@@H]12`: the GI50 was 22000 nM in test [1]; 45 nM in [2]; 88 nM in test [3]; under 10 nM in test [4]; 12 nM in [6]; 35000 nM in test [8]. Besides, the GI50 in test [9] amounted to 760 nM; in [10] it was 400 nM; in test [11], 52 nM. Besides, the MGM in test [5] came out at 0.229 µM. Moreover, the IC50 in [7] was 120 nM.
On to `CCOc1cc2c(cc1OS(N)(=O)=O)CC[C@@H]1[C@@H]2CC[C@]2(C)[C@@H](O)CC[C@@H]12`, for which the GI50 in test [10] was 610 nM.
As to `CCSc1cc2c(cc1OS(N)(=O)=O)CC[C@@H]1[C@@H]2CC[C@]2(C)[C@@H](O)CC[C@@H]12`, the concentration for 50% growth inhibition (GI50) in test [10] worked out at 23400 nM.
Molecule `CCOc1cc2c(cc1OS(N)(=O)=O)CC[C@@H]1[C@@H]2CC[C@]2(C)C(=O)CC[C@@H]12` came in with a half-inhibitory concentration (IC50) in test [7] of 890 nM. In addition, the GI50 in test [10] was found to be 4840 nM.
As to `CCSc1cc2c(cc1O)CC[C@@H]1[C@@H]2CC[C@]2(C)[C@@H](O)CC[C@@H]12`, the GI50 in test [1] was determined as 24000 nM; in [2], 16000 nM; in test [3], 8500 nM; in [4], 2000 nM; in test [6], 14000 nM; in [8], 16000 nM. The GI50 in test [9] came out at 18000 nM; in [10] it was 23200 nM; in test [11] it was 11000 nM. In [5], this molecule came in with an MGM of 10 µM.
For the molecule `COc1cc2c(cc1OS(N)(=O)=O)CC[C@@H]1[C@@H]2CC[C@]2(C)C(=O)CC[C@@H]12`, the GI50 in test [1] was 320 nM; in [2], 120 nM; in [3], 65 nM; in [4], under 10 nM; in test [6] it was under 10 nM; in [8], 160 nM. Besides, the GI50 came to 600 nM in [9], 300 nM in test [10] and 17 nM in test [11]. This molecule also registered an MGM in [5] of 0.095 µM. The molecule further registered an IC50 in [7] of 42 nM.
On to `CCSc1cc2c(cc1O)CC[C@@H]1[C@@H]2CC[C@]2(C)C(=O)CC[C@@H]12`, for which the GI50 in test [10] is 31900 nM.
On to `CSc1cc2c(cc1O)CC[C@@H]1[C@@H]2CC[C@]2(C)C(=O)CC[C@@H]12`, for which the GI50 in test [1] came out at 85000 nM; in test [2], 14000 nM; in test [3], 20000 nM; in test [4], 12000 nM; in [6] it was 22000 nM; in test [8] it was 27000 nM. Further, the concentration for 50% growth inhibition (GI50) worked out at 19000 nM in test [9], 33400 nM in test [10] and 12000 nM in test [11]. In addition, the MGM in test [5] stood at 20.4 µM.
Regarding `COc1cc2c(cc1OS(=O)(=O)N(C)C)CC[C@@H]1[C@@H]2CC[C@]2(C)C(=O)CC[C@@H]12`, in test [10], the 50% growth inhibitory concentration (GI50) is over 10000 nM.
On the same count and under the same terms, with `C[C@]12CC[C@@H]3c4cc(I)c(O)cc4CC[C@H]3[C@@H]1CCC2=O` the figure was 38000 nM; with `Cc1cc2c(cc1OS(N)(=O)=O)CC[C@@H]1[C@@H]2CC[C@]2(C)C(=O)CC[C@@H]12`, 260 nM.
On the same count and under the same terms, with `COc1cc2c(cc1OS(=O)(=O)NC(C)=O)CC[C@@H]1[C@@H]2CC[C@]2(C)C(=O)CC[C@@H]12` the figure was 168000 nM.
As to `CCc1cc2c(cc1OS(N)(=O)=O)CC[C@@H]1[C@@H]2CC[C@]2(C)[C@@H](O)CC[C@@H]12`, the GI50 in [1], in test [2], in test [3], in test [4], in [6] and in test [8] was under 10 nM in each case. Moreover, the concentration for 50% growth inhibition (GI50) in test [9] was 40 nM; in test [10], 70 nM; in test [11] it was under 10 nM. The molecule also came in with an MGM in test [5] of 0.016 µM. Further, the IC50 in test [7] is 1000 nM.
On to `CSc1cc2c(cc1OS(N)(=O)=O)CC[C@@H]1[C@@H]2CC[C@]2(C)[C@@H](O)CC[C@@H]12`, for which the concentration for 50% growth inhibition (GI50) in test [10] stood at 430 nM.
On the same count and under the same terms, to `C[C@]12CC[C@@H]3c4cc(Br)c(O)cc4CC[C@H]3[C@@H]1CCC2=O` belongs 33000 nM.
`C[C@]12CC[C@@H]3c4ccc(OS(N)(=O)=O)cc4CC[C@H]3[C@@H]1CCC2=O` [EMATE]: in test [7], the half-inhibitory concentration (IC50) is 22 nM. This counts as double-digit nanomolar.
As for `COc1cc2c(cc1O)CC[C@@H]1[C@@H]2CC[C@]2(C)C(=O)CC[C@@H]12`, the GI50 in test [10] came to 21300 nM.
The same measure, in the same setting: with `CCc1cc2c(cc1O)CC[C@@H]1[C@@H]2CC[C@]2(C)C(=O)CC[C@@H]12` the figure was 57600 nM.

The GI50 is the concentration at which growth is held to half of that of the control. A word on the IC50: it is the concentration needed to halve the response being measured. Lower therefore signals greater potency in that assay.
